Source: PMC7217734 (Journal of biomolecular structure & dynamics, 2019)
Residues, ends and D or L forms follow the SMILES beside them.

What was measured:
Dynamic light scattering = assay type: physicochemical; settings: 25°C, 1 mg/ml; 50mM NaCl, 10mM Tris-HCl (pH 7.5); individual peptide
[1] = target: T1, peptide 91a (coil 1A of vimentin) (Homo sapiens, UniProt P08670, A91E/F96L/I92R/N93L/Q126R/Q127R/T94A/V121L); experiment: Isothermal titration calorimetry; assay type: binding; settings: NANO ITC; 374a 0.540mM in syringe, 91a 0.095mM in cell
T1 sequence (P08670 with tags, fused parts or gaps V121L/Q126R/Q127R limits assumed): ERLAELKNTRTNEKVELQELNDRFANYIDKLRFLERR
Procedure, shortened: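 The peptides were dissolved in 10 mM Tris pH 8.0. In a low-volume nano calorimeter, the syringe peptide was titrated into the cell peptide in 20 injections of 2.5 µl. Raw heat rate was recorded in µJ/s, and each injection peak was integrated to µJ. The isotherm gave the dissociation constant and stoichiometry n.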

## CC[C@H](C)[C@H](NC(=O)[C@H](CCC(=O)O)NC(=O)[C@@H](NC(=O)[C@H](CC(=O)O)NC(=O)[C@H](CC(C)C)NC(=O)[C@H](C)NC(=O)[C@H](CCSC)NC(=O)[C@H](CCCCN)NC(=O)[C@@H](NC(=O)[C@H](CC(N)=O)NC(=O)[C@H](CC(C)C)NC(=O)[C@H](CC(C)C)NC(=O)[C@H](CC(=O)O)NC(=O)[C@H](CCC(N)=O)NC(=O)[C@H](Cc1ccc(O)cc1)NC(=O)[C@H](CCC(=O)O)NC(=O)[C@H](CCCNC(=N)N)NC(=O)[C@H](CCC(=O)O)NC(=O)[C@H](CC(C)C)NC(=O)[C@H](CCCNC(=N)N)NC(=O)[C@H](C)NC(=O)[C@H](CC(C)C)NC(=O)[C@H](CCC(=O)O)NC(=O)[C@@H](N)CCC(=O)O)C(C)C)[C@@H](C)CC)C(=O)N[C@@H](C)C(=O)N[C@H](C(=O)N[C@@H](Cc1ccc(O)cc1)C(=O)N[C@@H](CCCNC(=N)N)C(=O)N[C@@H](CCCCN)C(=O)N[C@@H](CC(C)C)C(=O)N[C@@H](CC(C)C)C(=O)N[C@@H](CCC(=O)O)C(=O)N[C@@H](C)C(=O)N[C@@H](CC(C)C)C(=O)N[C@@H](CCC(=O)O)C(=O)N[C@@H](CO)C(=O)N[C@@H](CCCNC(=N)N)C(=O)O)[C@@H](C)O [peptide 374a] (H-EELARLEREYQDLLNVKMALDIEIATYRKLLEALESR-OH; N-terminus and C-terminus assumed)
Dynamic light scattering
  aggregation by DLS, in words: aggregation is occurring
[1]
  stoichiometric ratio n: ~1
  thermodynamic character of interaction, in words: enthalpy-driven interaction
